Data published in ChEMBL document CHEMBL4330069, “Boosting the efficacy of anti-MRSA β-lactam antibiotics via an easily accessible, non-cytotoxic and orally bioavailable FtsZ inhibitor” (Eur J Med Chem, 2019).
pIC50: −log10 of the molar value. In brackets after ≈: the same amount, converted by molar mass.

Columns and labels:
[1] = Selective index, ratio of IC50 for mouse L929 cells to MIC for Staphylococcus aureus ATCC 29213
Procedure, shortened: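 Selectivity index calculated as L929 IC50 (μM) divided by S. aureus MIC (μM).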

Staphylococcus aureus [2] = test: Antibacterial activity against Staphylococcus aureus ATCC 29213 by broth microdilution assay; format: functional
Procedure, shortened: (§1)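 Broth microdilution per CLSI guidelines; compounds dissolved in DMSO; single agents tested; growth inhibition read by eye; run in duplicate (table footnote states at least triplicates).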

Escherichia coli = test: Antibacterial activity against Escherichia coli ATCC 25922 by broth microdilution assay; format: functional; procedure, shortened: as §1
L929 = test: Cytotoxicity against mouse L929 cells by MTS assay; format: cell-based
Procedure, shortened: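 MTS assay on L929 mouse fibroblasts; IC50 reported as the average of three independent measurements.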

Staphylococcus aureus [3] = test: Antibacterial activity against multidrug-resistant Staphylococcus aureus isolate 3267 by broth microdilution assay; format: functional
Procedure, shortened: (§2)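 Broth microdilution MIC per CLSI guidelines against clinical MRSA isolates, for β-lactams and test compound alone and in combination. Compounds were dissolved in DMSO. Growth was read by eye, in duplicate. FIC index = FIC(compound) + FIC(drug); synergy defined as FIC index ≤0.5.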

Staphylococcus aureus [4] = test: Antibacterial activity against multidrug-resistant Staphylococcus aureus isolate 2973 by broth microdilution assay; format: functional; procedure, shortened: as §2
Staphylococcus aureus [5] = test: Antibacterial activity against multidrug-resistant Staphylococcus aureus isolate 256 by broth microdilution assay; format: functional; procedure, shortened: as §2
Staphylococcus aureus [6] = test: Antibacterial activity against multidrug-resistant Staphylococcus aureus isolate 1344 by broth microdilution assay; format: functional; procedure, shortened: as §2
Staphylococcus aureus [7] = test: Antibacterial activity against multidrug-resistant Staphylococcus aureus isolate 2901 by broth microdilution assay; format: functional; procedure, shortened: as §2
Staphylococcus aureus [8] = test: Antibacterial activity against multidrug-resistant Staphylococcus aureus isolate 200 by broth microdilution assay; format: functional; procedure, shortened: as §2
Staphylococcus aureus [9] = test: Antibacterial activity against multidrug-resistant Staphylococcus aureus isolate 1402 by broth microdilution assay; format: functional; procedure, shortened: as §2
Staphylococcus aureus [10] = test: Antibacterial activity against multidrug-resistant Staphylococcus aureus isolate 3580 by broth microdilution assay; format: functional; procedure, shortened: as §2
Staphylococcus aureus [11] = test: Antibacterial activity against multidrug-resistant Staphylococcus aureus isolate 254 by broth microdilution assay; format: functional; procedure, shortened: as §2
Staphylococcus aureus [12] = test: Antibacterial activity against multidrug-resistant Staphylococcus aureus isolate 85 by broth microdilution assay; format: functional; procedure, shortened: as §2
Staphylococcus aureus [13] = test: Antibacterial activity against multidrug-resistant Staphylococcus aureus isolate 2224 by broth microdilution assay; format: functional; procedure, shortened: as §2
Staphylococcus aureus [14] = test: Antibacterial activity against multidrug-resistant Staphylococcus aureus isolate 1717 by broth microdilution assay; format: functional; procedure, shortened: as §2
Staphylococcus aureus [15] = test: Antibacterial activity against multidrug-resistant Staphylococcus aureus isolate 3332 by broth microdilution assay; format: functional; procedure, shortened: as §2
Staphylococcus aureus [16] = test: Antibacterial activity against multidrug-resistant Staphylococcus aureus isolate 2516 by broth microdilution assay; format: functional; procedure, shortened: as §2
Staphylococcus aureus [17] = test: Antibacterial activity against multidrug-resistant Staphylococcus aureus isolate 231 by broth microdilution assay; format: functional; procedure, shortened: as §2
Staphylococcus aureus [18] = test: Antibacterial activity against multidrug-resistant Staphylococcus aureus isolate 2728 by broth microdilution assay; format: functional; procedure, shortened: as §2
Staphylococcus aureus [19] = test: Antibacterial activity against multidrug-resistant Staphylococcus aureus isolate 2490 by broth microdilution assay; format: functional; procedure, shortened: as §2
Staphylococcus aureus [20] = test: Antibacterial activity against multidrug-resistant Staphylococcus aureus isolate 3589 by broth microdilution assay; format: functional; procedure, shortened: as §2
Staphylococcus aureus [21] = test: Antibacterial activity against multidrug-resistant Staphylococcus aureus isolate 3411 by broth microdilution assay; format: functional; procedure, shortened: as §2
Staphylococcus aureus [22] = test: Antibacterial activity against multidrug-resistant Staphylococcus aureus isolate 1136 by broth microdilution assay; format: functional; procedure, shortened: as §2
Staphylococcus aureus [23] = test: Antibacterial activity against multidrug-resistant Staphylococcus aureus isolate 757 by broth microdilution assay; format: functional; procedure, shortened: as §2
Staphylococcus aureus [24] = test: Antibacterial activity against multidrug-resistant Staphylococcus aureus isolate 417 by broth microdilution assay; format: functional; procedure, shortened: as §2
Staphylococcus aureus [25] = test: Antibacterial activity against multidrug-resistant Staphylococcus aureus isolate 774 by broth microdilution assay; format: functional; procedure, shortened: as §2
Staphylococcus aureus [26] = test: Antibacterial activity against multidrug-resistant Staphylococcus aureus isolate 358 by broth microdilution assay; format: functional; procedure, shortened: as §2
Staphylococcus aureus [27] = test: Antibacterial activity against multidrug-resistant Staphylococcus aureus isolate 2895 by broth microdilution assay; format: functional; procedure, shortened: as §2
Staphylococcus aureus [28] = test: Antibacterial activity against multidrug-resistant Staphylococcus aureus isolate 1749 by broth microdilution assay; format: functional; procedure, shortened: as §2
Staphylococcus aureus [29] = test: Antibacterial activity against multidrug-resistant Staphylococcus aureus isolate 1449 by broth microdilution assay; format: functional; procedure, shortened: as §2
Staphylococcus aureus [30] = test: Antibacterial activity against multidrug-resistant Staphylococcus aureus isolate 2919 by broth microdilution assay; format: functional; procedure, shortened: as §2

Structure (SMILES) | Selectivity Index [1] | MIC (Staphylococcus aureus [2]) | MIC (Escherichia coli) | pIC50 (L929) | MIC (Staphylococcus aureus [3]) | MIC (Staphylococcus aureus [4]) | MIC (Staphylococcus aureus [5]) | MIC (Staphylococcus aureus [6]) | MIC (Staphylococcus aureus [7]) | MIC (Staphylococcus aureus [8]) | MIC (Staphylococcus aureus [9]) | MIC (Staphylococcus aureus [10]) | MIC (Staphylococcus aureus [11]) | MIC (Staphylococcus aureus [12]) | MIC (Staphylococcus aureus [13]) | MIC (Staphylococcus aureus [14]) | MIC (Staphylococcus aureus [15]) | MIC (Staphylococcus aureus [16]) | MIC (Staphylococcus aureus [17]) | MIC (Staphylococcus aureus [18]) | also measured
CCCCCCCCCOc1ccc(F)c(C(N)=O)c1F | 29 | 3.1 µM (≈ 0.928 µg/mL) | > 64 µg/mL | 4.05 | – | – | – | – | – | – | – | – | – | – | – | – | – | – | – | – | –
COc1cccc(OC)c1C(=O)N[C@@H]1C(=O)N2[C@@H]1SC(C)(C)[C@@H]2C(=O)O [METHICILLIN] | – | – | – | – | 64 µg/mL (≈ 168 µM) | 16 µg/mL (≈ 42.1 µM) | 128 µg/mL (≈ 336 µM) | 256 µg/mL (≈ 673 µM) | 256 µg/mL (≈ 673 µM) | 16 µg/mL (≈ 42.1 µM) | 32 µg/mL (≈ 84.1 µM) | 16 µg/mL (≈ 42.1 µM) | 1020 µg/mL (≈ 2690 µM) | 8 µg/mL (≈ 21 µM) | 16 µg/mL (≈ 42.1 µM) | 16 µg/mL (≈ 42.1 µM) | 128 µg/mL (≈ 336 µM) | 64 µg/mL (≈ 168 µM) | 1020 µg/mL (≈ 2690 µM) | 32 µg/mL (≈ 84.1 µM) | MIC (Staphylococcus aureus [19]): 1020 µg/mL (≈ 2690 µM); MIC (Staphylococcus aureus [20]): 256 µg/mL (≈ 673 µM); MIC (Staphylococcus aureus [21]): 128 µg/mL (≈ 336 µM); MIC (Staphylococcus aureus [22]): 64 µg/mL (≈ 168 µM); MIC (Staphylococcus aureus [23]): 64 µg/mL (≈ 168 µM); MIC (Staphylococcus aureus [24]): 1020 µg/mL (≈ 2690 µM); MIC (Staphylococcus aureus [25]): 16 µg/mL (≈ 42.1 µM); MIC (Staphylococcus aureus [26]): 16 µg/mL (≈ 42.1 µM); MIC (Staphylococcus aureus [27]): 64 µg/mL (≈ 168 µM); MIC (Staphylococcus aureus [28]): 32 µg/mL (≈ 84.1 µM); MIC (Staphylococcus aureus [29]): 8 µg/mL (≈ 21 µM); MIC (Staphylococcus aureus [30]): 32 µg/mL (≈ 84.1 µM)
CCCCCCCCNc1ccc(F)c(C(N)=O)c1F | >2 | 50 µM (≈ 14.2 µg/mL) | > 64 µg/mL | < 4.00 | – | – | – | – | – | – | – | – | – | – | – | – | – | – | – | – | –
CC1(C)S[C@@H]2[C@H](NC(=O)[C@H](N)c3ccc(O)cc3)C(=O)N2[C@H]1C(=O)O [AMOXICILLIN] | – | – | – | – | 8 µg/mL (≈ 21.9 µM) | 512 µg/mL (≈ 1400 µM) | 256 µg/mL (≈ 701 µM) | 128 µg/mL (≈ 350 µM) | 512 µg/mL (≈ 1400 µM) | 512 µg/mL (≈ 1400 µM) | 256 µg/mL (≈ 701 µM) | 256 µg/mL (≈ 701 µM) | 128 µg/mL (≈ 350 µM) | 256 µg/mL (≈ 701 µM) | 512 µg/mL (≈ 1400 µM) | 32 µg/mL (≈ 87.6 µM) | 64 µg/mL (≈ 175 µM) | 64 µg/mL (≈ 175 µM) | 256 µg/mL (≈ 701 µM) | 512 µg/mL (≈ 1400 µM) | MIC (Staphylococcus aureus [19]): 128 µg/mL (≈ 350 µM); MIC (Staphylococcus aureus [20]): 128 µg/mL (≈ 350 µM); MIC (Staphylococcus aureus [21]): 256 µg/mL (≈ 701 µM); MIC (Staphylococcus aureus [22]): 512 µg/mL (≈ 1400 µM); MIC (Staphylococcus aureus [23]): 8 µg/mL (≈ 21.9 µM); MIC (Staphylococcus aureus [24]): 512 µg/mL (≈ 1400 µM); MIC (Staphylococcus aureus [25]): 512 µg/mL (≈ 1400 µM); MIC (Staphylococcus aureus [26]): 256 µg/mL (≈ 701 µM); MIC (Staphylococcus aureus [27]): 256 µg/mL (≈ 701 µM); MIC (Staphylococcus aureus [28]): 64 µg/mL (≈ 175 µM); MIC (Staphylococcus aureus [29]): 2 µg/mL (≈ 5.47 µM); MIC (Staphylococcus aureus [30]): 1020 µg/mL (≈ 2800 µM)
CCCCOc1cccc(CNc2ccc(F)c(C(N)=O)c2F)c1 | 2 | 50 µM (≈ 16.7 µg/mL) | > 64 µg/mL | 4.00 | – | – | – | – | – | – | – | – | – | – | – | – | – | – | – | – | –
NC(=O)c1c(F)ccc(N(Cc2ccc(Cl)cc2)Cc2ccc(Cl)cc2)c1F | >8 | 13 µM (≈ 5.48 µg/mL) | > 64 µg/mL | < 4.00 | – | – | – | – | – | – | – | – | – | – | – | – | – | – | – | – | –
Cc1onc(-c2ccccc2Cl)c1C(=O)N[C@@H]1C(=O)N2[C@@H]1SC(C)(C)[C@@H]2C(=O)O [CLOXACILLIN] | – | – | – | – | 4 µg/mL (≈ 9.18 µM) | 16 µg/mL (≈ 36.7 µM) | 8 µg/mL (≈ 18.4 µM) | 16 µg/mL (≈ 36.7 µM) | 2 µg/mL (≈ 4.59 µM) | 1 µg/mL (≈ 2.29 µM) | 2 µg/mL (≈ 4.59 µM) | 2 µg/mL (≈ 4.59 µM) | 32 µg/mL (≈ 73.4 µM) | 0.5 µg/mL (≈ 1.15 µM) | 8 µg/mL (≈ 18.4 µM) | 0.5 µg/mL (≈ 1.15 µM) | 8 µg/mL (≈ 18.4 µM) | 16 µg/mL (≈ 36.7 µM) | 64 µg/mL (≈ 147 µM) | 1 µg/mL (≈ 2.29 µM) | MIC (Staphylococcus aureus [19]): 2 µg/mL (≈ 4.59 µM); MIC (Staphylococcus aureus [20]): 32 µg/mL (≈ 73.4 µM); MIC (Staphylococcus aureus [21]): 32 µg/mL (≈ 73.4 µM); MIC (Staphylococcus aureus [22]): 8 µg/mL (≈ 18.4 µM); MIC (Staphylococcus aureus [23]): 8 µg/mL (≈ 18.4 µM); MIC (Staphylococcus aureus [24]): 64 µg/mL (≈ 147 µM); MIC (Staphylococcus aureus [25]): 2 µg/mL (≈ 4.59 µM); MIC (Staphylococcus aureus [26]): 1 µg/mL (≈ 2.29 µM); MIC (Staphylococcus aureus [27]): 8 µg/mL (≈ 18.4 µM); MIC (Staphylococcus aureus [28]): 0.5 µg/mL (≈ 1.15 µM); MIC (Staphylococcus aureus [29]): 1 µg/mL (≈ 2.29 µM); MIC (Staphylococcus aureus [30]): 4 µg/mL (≈ 9.18 µM)
CCCCCOc1cccc(CNc2ccc(F)c(C(N)=O)c2F)c1 | 2 | 50 µM (≈ 17.4 µg/mL) | > 64 µg/mL | 4.06 | – | – | – | – | – | – | – | – | – | – | – | – | – | – | – | – | –
NC(=O)c1c(F)ccc(N(Cc2ccc(F)cc2)Cc2ccc(F)cc2)c1F | >2 | 50 µM (≈ 19.4 µg/mL) | > 64 µg/mL | < 4.00 | – | – | – | – | – | – | – | – | – | – | – | – | – | – | – | – | –
